The test system of one assay is Hepatovirus A. As to the kind of experiment: Antiviral activity against Hepatitis A virus infected in African green monkey Vero cells by plaque formation assay. It counts as functional. Details: concentration or dose not given beside the values.
Assay [1] in a line: Cytotoxicity against human HepG2 cells assessed as decrease in cell viability after 48 hrs by SRB assay. It counts as functional, cell-based. In outline: (§1)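 SRB assay. Cells seeded at 10⁴ per well and allowed to attach for 24 h. Exposed to 0, 5, 12.5, 25 and 50 µg/mL, triplicate wells per dose, for 48 h at 37 °C in 5% CO₂. Cells fixed and SRB-stained; excess dye removed with acetic acid, bound dye recovered in Tris-EDTA and read on an ELISA reader. IC50 read from the surviving-fraction curve.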
Background: The SRB assay estimates cell density from bound dye.

The nature of assay [2]: Cytotoxicity against human MCF7 cells assessed as decrease in cell viability after 48 hrs by SRB assay. Format: functional, cell-based. Set-up: unit not given here. An outline of the steps:
as §1

Assay [3] in a line: Cytotoxicity against human HCT116 cells assessed as decrease in cell viability after 48 hrs by SRB assay. It counts as functional, cell-based. To be noted: hct-116. In outline: as §1
Assay [4] can be described thus: Cytotoxicity against human PC3 cells assessed as decrease in cell viability after 48 hrs by SRB assay. Format: functional, cell-based. The following applies: pc-3. In outline: as §1
Another assay deals with Human alphaherpesvirus 1. As to the kind of experiment: Antiviral activity against HSV1 infected in African green monkey Vero cells by plaque formation assay. Format: functional. Set-up: concentration or dose not given beside the values.
The subject of another assay is Coxsackievirus B4. As to the kind of experiment: Antiviral activity against human Coxsackie virus B4 infected in African green monkey Vero cells by plaque formation assay. Format: functional. Details: concentration or dose not given beside the values.
In assay [5] the test system is Micrococcus luteus. Briefly: Antibacterial activity against Micrococcus luteus ATCC 10240 at 5 mg after 24 hrs by agar well diffusion assay. Format: functional. To be noted: ATCC 10240, 24 h, read-out: DIZ. An outline of the steps:
(§2)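 Agar well diffusion. 100 µL inoculum (1×10⁸ CFU/mL bacteria, 1×10⁶ CFU/mL yeast) spread on nutrient agar (bacteria) or Sabouraud dextrose agar (fungi). 10 mm wells loaded with 100 µL of 5 mg/mL compound in DMSO. DMSO as negative control. Erythromycin (bacteria) or […] (fungi) at 5 mg/ml as standards. Plates incubated 24 h at 37 °C. Inhibition zone diameter (mm) measured, mean of triplicate.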
(In general: In agar diffusion tests the substance spreads into inoculated agar from a disc or well.)

For another assay, the system named is Bacillus subtilis. As to the kind of experiment: Antibacterial activity against Bacillus subtilis NCTC 10400 at 5 mg after 24 hrs by agar well diffusion assay. It counts as functional. The following applies: NCTC 10400, 24 h, read-out: DIZ. An outline of the steps: as §2
The subject of assay [6] is Bacillus pumilus. As to the kind of experiment: Antibacterial activity against Bacillus pumilus at 5 mg after 24 hrs by agar well diffusion assay. Format: functional. The following applies: read-out: DIZ. In outline:
as §2

Assay [7] deals with Pseudomonas aeruginosa. Briefly: Antibacterial activity against Pseudomonas aeruginosa ATCC 25619 at 5 mg after 24 hrs by agar well diffusion assay. It counts as functional. The following applies: ATCC 25619, 24 h, read-out: DIZ. An outline of the steps:
as §2

The test system of a further assay is Escherichia coli. As to the kind of experiment: Antibacterial activity against Escherichia coli ATCC 10536 at 5 mg after 24 hrs by agar well diffusion assay. It counts as functional. The following applies: ATCC 10536, 24 h, read-out: DIZ. In outline:
as §2

The subject of assay [8] is Micrococcus luteus. Briefly: Antibacterial activity against Sarcina lutea at 5 mg after 24 hrs by agar well diffusion assay. It counts as functional. To be noted: read-out: DIZ. In outline:
as §2

Assay [9] relates to Candida albicans. As to the kind of experiment: Antifungal activity against Candida albicans IMRU 3669 at 5 mg after 24 hrs by agar well diffusion assay. It counts as functional. To be noted: IMRU 3669, 24 h, read-out: DIZ. An outline of the steps:
as §2

The test system of a further assay is Aspergillus niger. As to the kind of experiment: Antifungal activity against Aspergillus niger at 5 mg after 24 hrs by agar well diffusion assay. Format: functional. The following applies: read-out: DIZ. In outline: as §2
Assay [10] in a line: Antifungal activity against Penicillium chrysogenum at 5 mg after 24 hrs by agar well diffusion assay. It counts as functional. In outline:
as §2

Assay [11] concerns Pseudomonas aeruginosa. As to the kind of experiment: Antibacterial activity against Pseudomonas aeruginosa ATCC 25619 after 24 hrs by two-fold serial dilution method. It counts as functional. The following applies: ATCC 25619, 24 h. An outline of the steps: (§3)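 Two-fold serial dilutions of DMSO stock in adjusted Mueller-Hinton broth, final 100 to 0.78 µg/ml. Bacteria pre-grown in nutrient broth, fungi in malt extract broth (48 h). Each 5 ml tube given 0.1 ml inoculum (1×10⁸ CFU/ml bacteria, 1×10⁶ CFU/ml fungi), incubated 37 °C 24 h. MIC taken as lowest concentration with no growth; triplicate, averaged.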

Assay [12] relates to Micrococcus luteus. As to the kind of experiment: Antibacterial activity against Sarcina lutea after 24 hrs by two-fold serial dilution method. Format: functional. An outline of the steps:
as §3

Assay [13] relates to Bacillus pumilus. Briefly: Antibacterial activity against Bacillus pumilus after 24 hrs by two-fold serial dilution method. Format: functional. In outline: as §3
Assay [14] concerns Micrococcus luteus. Briefly: Antibacterial activity against Micrococcus luteus ATCC 10240 after 24 hrs by two-fold serial dilution method. It counts as functional. The following applies: ATCC 10240, 24 h. In outline: as §3
The subject of assay [15] is Candida albicans. Briefly: Antifungal activity against Candida albicans IMRU 3669 after 24 hrs by two-fold serial dilution method. Format: functional. The following applies: IMRU 3669, 24 h. An outline of the steps:
as §3

Values after ≈ are worked out from the molar mass of the structure shown.

Broadly, the MIC is the lowest concentration found to suppress growth.

For `COc1ccc(OC)c(N2C(=O)N(c3ccc(SC)cc3)C(=N)C2=S)c1`, the values for the Activity in the assay on Hepatovirus A, in the assay on Human alphaherpesvirus 1 and in the assay on Coxsackievirus B4 were 0%, 85.7% and 18.5%, respectively. For the same molecule, the IC50 in [1] worked out at 0.029 µg; in assay [2], 0.028; in assay [3], 0.05 µg; in [4], 0.047 µg. For the same molecule, the zone of inhibition at 5000 µg/disc in the assay with Micrococcus luteus [5] turned out to be 17 mm; in the assay on Bacillus subtilis, 29 mm; in the assay with Bacillus pumilus [6] it was 20 mm; in the assay on Pseudomonas aeruginosa [7] it was 25 mm; with Escherichia coli, 29 mm; in the assay on Micrococcus luteus [8] it was 31 mm. The zone of inhibition at 5000 µg/disc with Candida albicans [9] was 27 mm; with Aspergillus niger, 20 mm. This molecule displayed an inhibition zone (IZ) in [10] of 22 mm. In addition, the MIC against Pseudomonas aeruginosa [11] worked out at 0.78 µg/mL (≈ 2.01 µM); against Micrococcus luteus [12] it was 6.25 µg/mL (≈ 16.1 µM); against Bacillus pumilus [13], 6.25 µg/mL (≈ 16.1 µM); against Micrococcus luteus [14], 6.25 µg/mL (≈ 16.1 µM); with Candida albicans [15], 6.25 µg/mL (≈ 16.1 µM).
In the case of `COc1ccc(N2C(=N)C(=S)N(c3cc(OC)ccc3OC)C2=O)cc1`, the Activity in the assay on Hepatovirus A is reported as 60.1%; in the assay with Human alphaherpesvirus 1 it was 42%; in the assay with Coxsackievirus B4, 0%. Further, the IC50 in assay [1] is 0.032 µg; in assay [2], 0.031; in assay [3], 0.051 µg; in assay [4], 0.051 µg. Also, the zone of inhibition at 5000 µg/disc with Micrococcus luteus [5] is 17 mm; with Bacillus subtilis it was 28 mm; in the assay on Bacillus pumilus [6], 23 mm; with Pseudomonas aeruginosa [7], 26 mm; in the assay with Escherichia coli, 28 mm; with Micrococcus luteus [8], 27 mm. Besides, the results for the zone of inhibition at 5000 µg/disc in the assay on Candida albicans [9] and with Aspergillus niger were 29 mm and 19 mm, respectively. Also, in assay [10], the inhibition zone (IZ) was found to be 20 mm. Moreover, the MIC against Pseudomonas aeruginosa [11] came out at 0.78 µg/mL (≈ 2.1 µM); with Micrococcus luteus [12], 6.25 µg/mL (≈ 16.8 µM); with Bacillus pumilus [13], 3.12 µg/mL (≈ 8.4 µM); in the assay on Micrococcus luteus [14], 6.25 µg/mL (≈ 16.8 µM); against Candida albicans [15], 6.25 µg/mL (≈ 16.8 µM).
As for `CSc1ccc(N2C(=N)C(=S)N(c3cc(Cl)cc(Cl)c3)C2=O)cc1`, the Activity stood at 0% with Hepatovirus A, 3.4% in the assay with Human alphaherpesvirus 1 and 0% with Coxsackievirus B4. Moreover, the IC50 came out at 0.029 µg in assay [1], 0.018 in assay [2], 0.031 µg in assay [3] and 0.049 µg in assay [4]. Besides, the zone of inhibition at 5000 µg/disc with Micrococcus luteus [5] was 18 mm; in the assay on Bacillus subtilis it was 24 mm; with Bacillus pumilus [6] it was 25 mm; in the assay on Pseudomonas aeruginosa [7], 21 mm; with Escherichia coli it was 23 mm; in the assay on Micrococcus luteus [8], 26 mm. Further, the values for the zone of inhibition at 5000 µg/disc with Candida albicans [9] and with Aspergillus niger were 25 mm and 19 mm, respectively. Besides, in assay [10], the inhibition zone (IZ) turned out to be 20 mm. The MIC amounted to 0.78 µg/mL (≈ 1.97 µM) in the assay on Pseudomonas aeruginosa [11]; 6.25 µg/mL (≈ 15.8 µM) in the assay with Micrococcus luteus [12]; 6.25 µg/mL (≈ 15.8 µM) with Bacillus pumilus [13]; 6.25 µg/mL (≈ 15.8 µM) against Micrococcus luteus [14]; 6.25 µg/mL (≈ 15.8 µM) with Candida albicans [15].
As to `Cc1ccc(F)cc1N1C(=N)C(=S)N(c2cc(Cl)cc(Cl)c2)C1=O`, the results for the Activity in the assay on Hepatovirus A, in the assay on Human alphaherpesvirus 1 and with Coxsackievirus B4 were 20.6%, 45.3% and 31.1%, respectively. For the same molecule, the IC50 turned out to be 0.05 µg in [1], 0.011 in assay [2], 0.034 µg in [3] and 0.064 µg in assay [4]. Also, the zone of inhibition at 5000 µg/disc with Micrococcus luteus [5] was determined as 20 mm; in the assay with Bacillus subtilis, 20 mm; with Bacillus pumilus [6], 21 mm; in the assay on Pseudomonas aeruginosa [7] it was 22 mm; in the assay on Escherichia coli, 18 mm; in the assay on Micrococcus luteus [8], 24 mm. Also, the zone of inhibition at 5000 µg/disc with Candida albicans [9] turned out to be 18 mm; in the assay with Aspergillus niger it was 22 mm. Moreover, the inhibition zone (IZ) in [10] came to 21 mm. Also, the MIC with Pseudomonas aeruginosa [11] came to 3.12 µg/mL (≈ 8.16 µM); against Micrococcus luteus [12], 3.12 µg/mL (≈ 8.16 µM); in the assay with Bacillus pumilus [13], 6.25 µg/mL (≈ 16.4 µM); in the assay on Micrococcus luteus [14], 6.25 µg/mL (≈ 16.4 µM); against Candida albicans [15], 6.25 µg/mL (≈ 16.4 µM).
On to `COc1ccc(OC)c(N2C(=O)N(c3ccc(C)cc3)C(=N)C2=S)c1`, for which the Activity came to 30.7% with Hepatovirus A, 50.2% with Human alphaherpesvirus 1 and 0% in the assay on Coxsackievirus B4. The IC50 in assay [1] came to 0.037 µg; in [2], 0.015; in assay [3] it was 0.014 µg; in assay [4], 0.048 µg. In addition, the zone of inhibition at 5000 µg/disc in the assay on Micrococcus luteus [5] was found to be 17 mm; in the assay with Bacillus subtilis, 16 mm; with Bacillus pumilus [6] it was 20 mm; in the assay with Pseudomonas aeruginosa [7], 14 mm; in the assay with Escherichia coli, 16 mm; in the assay with Micrococcus luteus [8] it was 26 mm. Besides, the zone of inhibition at 5000 µg/disc worked out at 17 mm with Candida albicans [9] and 16 mm in the assay with Aspergillus niger. In [10], the inhibition zone (IZ) worked out at 17 mm.
Turning to `N=C1C(=S)N(c2cc(Cl)cc(Cl)c2)C(=O)N1c1c(Cl)cccc1Cl`, the Activity in the assay on Hepatovirus A came out at 70.2%; in the assay on Human alphaherpesvirus 1, 33.6%; in the assay with Coxsackievirus B4, 0%. Also, the IC50 in [1] stood at 0.039 µg; in assay [2] it was 0.02; in [3], 0.039 µg; in assay [4], 0.064 µg. The zone of inhibition at 5000 µg/disc was 16 mm with Micrococcus luteus [5]; 19 mm in the assay on Bacillus subtilis; 17 mm in the assay on Bacillus pumilus [6]; 17 mm in the assay with Pseudomonas aeruginosa [7]; 19 mm with Escherichia coli; 27 mm in the assay on Micrococcus luteus [8]. The zone of inhibition at 5000 µg/disc in the assay on Candida albicans [9] came to 23 mm; in the assay on Aspergillus niger, 15 mm. The same molecule yielded an inhibition zone (IZ) in assay [10] of 18 mm.

The values are drawn from ChEMBL document CHEMBL3867423, “New imidazolidineiminothione derivatives: Synthesis, spectral characterization and evaluation of antitumor, antiviral, antibacterial and antifungal activities” (Eur J Med Chem, 2016).
